Compound activity: PubChem BioAssay, several laboratories
S1P4 agonist = activates the human S1P4 receptor | O95977 | S1P4-expressing cell line, agonist reporter assay | activation, % at 4.98 µM | 0.35% of 220,000 active; in the data active = activation above about 11%
Target sequence (O95977 whole entry, looked up): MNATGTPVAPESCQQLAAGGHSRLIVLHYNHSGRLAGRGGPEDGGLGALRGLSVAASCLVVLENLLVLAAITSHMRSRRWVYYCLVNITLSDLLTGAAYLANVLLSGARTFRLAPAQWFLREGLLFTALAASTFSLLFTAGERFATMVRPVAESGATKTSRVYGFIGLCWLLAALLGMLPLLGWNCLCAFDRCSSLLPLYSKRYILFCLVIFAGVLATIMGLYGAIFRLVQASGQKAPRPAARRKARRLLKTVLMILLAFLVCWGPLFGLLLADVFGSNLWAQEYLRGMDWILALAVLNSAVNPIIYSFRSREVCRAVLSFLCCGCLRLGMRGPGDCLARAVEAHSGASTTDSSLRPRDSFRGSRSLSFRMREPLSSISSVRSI
Mdm2 ligase inh = inhibitors of human Mdm2 E3 ubiquitin ligase | signal enhancement, % at 5 µM | Q00987 | cell-based MDM2 ubiquitination luciferase reporter, 2 h; 0 = plate control, 100 = twice control, blank-subtracted | 0.11% of 210,000 active;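 active = signal enhancement of 30% or more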;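 also: luminescence tracks abundance of the self-degrading MDM2-luciferase fusion protein; higher signal means inhibition of MDM2 E3 ligase activity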
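Assay system: stable mammalian line carrying autodegrading MDM2–luciferase fusion reporter; amount: 2000 cells seeded into each well; buffer or medium: DMEM; benchmarks: plate control and blank wells; signal: luciferase luminescence; timing: 2 h compound exposure at 37 °C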
Lmaj promast = inhibitors of Leishmania major promastigote growth; Leishmania major promastigotes, resazurin fluorescence viability; inhibition, % at 10 µM; 9% of 200,000 active; AID 1063; in the data active = inhibition above about 50%;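 also: promastigotes grown with compound for 44 hours at 28 °C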
S1P3 antagonist = antagonists of human S1P3 receptor | Q99500 | CHO S1P3 NFAT-BLA reporter, FRET fluorescence, antagonist mode | inhibition, % at 4.98 µM | 0.27% of 170,000 active;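 active = inhibition above the plate cutoff, the mean inhibition of test wells on that plate plus 3 SD, cut at about 28% in these data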;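 also: cells challenged with S1P at its EC80 of 0.8 µM; blue over green emission ratio from cleaved BLA substrate after 4 h stimulation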
S1P4 antagonist = antagonists of human S1P4 receptor | O95977 | S1P4-expressing cells, antagonist mode, reporter read-out | inhibition, % at 4.98 µM | 0.26% of 220,000 active; in the data active = inhibition above about 29%
Large screens that a line does not name were inactive. This excerpt belongs to a sample that is enriched for hits.

CCc1cc2c(=O)n(CC)c(SC(C)C(=O)Nc3c(C)n(C)n(-c4ccccc4)c3=O)nc2s1 (stereo unspecified)	none (no result: S1P3 antagonist)
C=CCCCCCCCCC(=O)NNC1CC(=O)N(c2ccccc2)C1=O (stereo unspecified)	none (no result: Lmaj promast)
O=C(Cc1ccc(Cl)cc1)Oc1cccc2cccnc12	Lmaj promast 97
Cc1cccc(Nc2c3c(nc4ccccc24)CCC3)c1	none (no result: Lmaj promast)
CC(/C=C/c1ccccc1)=N\Nc1nc(-c2ccccc2)cs1	Lmaj promast 69 (no result: S1P3 antagonist)
N=c1n(CCOc2ccccc2)c2ccccc2n1CCN1CCOCC1	none
COc1ccc(N(CC(=O)Nc2cc(OC)ccc2OC)S(=O)(=O)c2c(C)nn(C)c2C)cc1	Lmaj promast 100.0
Cc1ccc(CSc2nnc(-c3ccco3)o2)cc1	none (no result: S1P3 antagonist)
COc1ccc(N2CCN(C(c3cccs3)c3nnnn3C3CCCC3)CC2)cc1 (stereo unspecified)	none
Cc1ccc(S(=O)(=O)c2c(N)n(/N=C/c3ccco3)c3nc4ccccc4nc23)cc1	Lmaj promast 59
O=S(=O)(NCC(Nc1ccc(Cl)cc1)c1ccccc1)c1ccc(Cl)cc1 (stereo unspecified)	Lmaj promast 58
C=CCc1ccccc1OCC(O)CN1CCN(CCN2C(=O)c3cccc4cccc(c34)C2=O)CC1 (stereo unspecified)	Lmaj promast 100
CCN1/C(=C\C=C(C(C)=O)C(C)=O)Sc2ccccc21	none
Cc1ccccc1OCC(=O)N1N=C(c2cccnc2)CC1(O)C(F)(F)F (stereo unspecified)	Lmaj promast 51
COC(=O)CN1C2(C#N)CCCCC2CC2CCCCC21C#N (stereo unspecified)	none (no result: S1P3 antagonist)
Cc1cc(C)c2c(N)c(C(=O)c3ccc(Cl)cc3Cl)sc2n1	Lmaj promast 100.1
CCOCC(=O)N1CCN(c2ccccc2OC)CC1	none
Cc1nc2ncnn2c(C)c1CCC(=O)NC(C)CCc1ccco1 (stereo unspecified)	none
Cc1ccc(S(=O)(=O)c2c(N)n(CC3CCOC3)c3nc4ccccc4nc23)cc1 (stereo unspecified)	Lmaj promast 60
CC(C)=NNc1nc(-c2ccccc2)cs1	Lmaj promast 89
COC(=O)c1ccc(-n2c(C)cc(C(=O)CSc3cccc[n+]3[O-])c2C)cc1	Lmaj promast 98
CCN(CC)CCOC(=O)/C=C/c1ccccc1OC	none
CC1CCN(C(=O)CSc2nnc(CSc3ncccn3)n2C)CC1	none
O=C(NNC(=O)c1cc(-c2ccc(Cl)cc2Cl)nc2ccccc12)Nc1ccccc1	Lmaj promast 70 (no result: S1P3 antagonist)
CC1Cc2ccccc2N1S(=O)(=O)c1cccc(C(=O)N2CC(=O)Nc3ccccc32)c1 (stereo unspecified)	none (no result: Lmaj promast)
O=C(NCCc1c[nH]c2ccccc12)C(=O)NCC1OCCN1S(=O)(=O)c1ccc(F)cc1 (stereo unspecified)	none (no result: Mdm2 ligase inh)
CSc1nc2ccc(NS(=O)(=O)c3ccccc3F)cc2s1	Lmaj promast 59
Cc1ccc(/C=C2\CCC3=C2OC(N)=C(C#N)C3c2ccc(C)cc2)cc1 (stereo unspecified)	Lmaj promast 100.4 (no result: S1P3 antagonist)
O=C(CCN1CCCCCC1)c1ccccc1	Lmaj promast 88 (no result: S1P3 antagonist)
O=C(c1cc(-c2ccccc2)nc2ccccc12)N1CCc2ccccc2C1	Lmaj promast 58
O=C(Nc1ccon1)C12CC3CC(C1)CC(n1cnc([N+](=O)[O-])n1)(C3)C2	Lmaj promast 62
O=C(O)CC1NC(=O)N(C2CCCCC2)C1=O (stereo unspecified)	none
C=CCO/N=C(/C)c1c(O)c(CC)c(-c2ccccc2)n(-c2ccccc2)c1=O	Lmaj promast 51 (no result: Mdm2 ligase inh, S1P3 antagonist)
Cc1cccc(N2CCN(C(=O)CCCn3c(=S)[nH]c4cc5c(cc4c3=O)OCO5)CC2)c1C	Lmaj promast 64.0 (no result: S1P3 antagonist)
COc1cccc(NC(=O)N2CCC(N3CCCCC3)CC2)c1	none
OCCC1CN(Cc2cccc3nccnc23)CCN1Cc1ccc(F)cc1 (stereo unspecified)	none (no result: Lmaj promast)
Cc1csc(NC(=O)CSc2nnc(NC(=O)COc3ccccc3)s2)n1	Lmaj promast 51
Cc1n[nH]c(C)c1Cc1ccc(C(=O)O)cc1	none
CC(C)c1ccc(-n2nc3ccc(N)cc3n2)cc1	none
COC(=O)c1ccc(C)c(NS(=O)(=O)c2ccc(OC)c(OC)c2)c1	Lmaj promast 100 (no result: S1P3 antagonist)
OC(COCc1ccc2c(c1)OCO2)CN1CCC(Cc2ccccc2)CC1 (stereo unspecified)	Lmaj promast 87
COc1ccc(-c2cn3c(C)c(C(=O)NCCN4CCOCC4)sc3n2)cc1	none
O=C1CC(/C=C/c2ccccn2)=Nc2ccccc2N1	Lmaj promast 82
Cn1c(-c2ccccc2)cnc1NCc1cc2c(cc1[N+](=O)[O-])OCO2	Lmaj promast 87
CN(C)c1ccc(C(=O)/C=C/c2ccccc2)cc1	none
Cc1cc(C)c(C(=O)/C=C/C=C/c2ccccc2)c(=O)[nH]1	none
Cc1cccc(C)c1Oc1nc(-c2ccccc2)ncc1S(=O)(=O)c1ccccc1	Lmaj promast 54 (no result: S1P3 antagonist)
CCOC(=O)c1nnn(-c2nonc2N)c1-c1ccc(OC)cc1	none
CC(C)CN(CCCNC(=O)CN1C(=O)COc2ccc(S(=O)(=O)N3CCCC3)cc21)CC(C)C	none
O=C(NCc1ccccn1)c1cn(-c2ccccc2)nc1-c1ccc(Cl)cc1	none
CC1CCN(CCCn2c(=S)[nH]c3ccccc3c2=O)CC1	Lmaj promast 100
Cc1c(NC(=O)c2ccc(N3CCCC3)c([N+](=O)[O-])c2)cccc1-c1nc2ccccc2s1	Lmaj promast 71 (no result: S1P3 antagonist)
COc1cc(NC(=O)COC(=O)/C=C/c2c(C)nn(-c3ccc(F)cc3)c2Cl)cc(OC)c1	Lmaj promast 64
CC(/C=N/NC(=O)c1cc(-c2cccn2C)n[nH]1)=C\c1ccccc1	none (no result: Lmaj promast)
CCOC(=O)c1sc(Nc2nc(C)cc(C)n2)nc1C	none (no result: Lmaj promast)
CCN(CC)S(=O)(=O)c1ccc(NN=C2CCN(C)CC2)c([N+](=O)[O-])c1	Lmaj promast 81
Cc1cccc(C(=O)Nc2nnc(SCC(=O)Nc3ccc4c(c3)oc3ccccc34)s2)c1	none
COc1ccc(-c2cn3cc(C)ccc3n2)cc1Br	Lmaj promast 84
CCc1sc(C(=O)NC2CCN(C)CC2)cc1Br	none
O=[N+]([O-])c1cc2c(cc1/C=N/n1cnnc1)OCO2	none
CCc1c(C(=O)Nc2cc(C)ccc2OC)[nH]c(C)c1C(C)=O	S1P3 antagonist 58.0
Cc1ccc(S(=O)(=O)NCCC2(C(C)C)CCOC(C)(C)C2)cc1 (stereo unspecified)	Lmaj promast 95 (no result: S1P3 antagonist)
O=S(=O)(NCCCN1CCOCC1)c1ccc2ccccc2c1	Lmaj promast 91
